In brackets after ≈: the same amount, converted by molar mass. Activity calls are given as the source filed them. No cut-off for these calls is given here.
Key:
Mus musculus = experiment: Antiinflammatory activity in mouse assessed as inhibition of carrageenan-induced increase in paw volume at 200 mg/kg administered 1 hr prior to carrageenan challenge measured after 3 hrs relative to control; assay type: functional
How it was run: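 Mice were fasted 2 h and placed in groups of five. Controls received saline i.p. Phenylbutazone was given at 100 mg/kg i.p., curcumin at 200 mg/kg i.p., and derivatives at 200 mg/kg. After 1 h, 0.1 mL of 1% carrageenan in saline was injected subplantar into the right hind paw. Paw volume was followed by plethysmometer for 3 h, and % inhibition was calculated as (Vc − Vt)/Vc × 100.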

HCT-116 = experiment: Cytotoxicity against human HCT116 cells after 24 hrs by MTT assay; assay type: functional, cell-based
How it was run: (§1)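 The MTT assay seeded 5 × 10⁴ cells per well and grew them 24 h in RPMI 1640 with compound at 2.5–200 µM. Medium without cells was the blank and adriamycin the positive control. MTT was added for 4 h at 37 °C, formazan was solubilised, and absorbance was read at 570 nm. IC50 is the concentration that cuts viability 50% against untreated cells.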

QG-56 = experiment: Cytotoxicity against human QG56 cells after 24 hrs by MTT assay; assay type: functional, cell-based; how it was run: as §1
HeLa = experiment: Cytotoxicity against human HeLa cells after 24 hrs by MTT assay; assay type: functional, cell-based; how it was run: as §1
HepG2 = experiment: Cytotoxicity against human HepG2 cells after 24 hrs by MTT assay; assay type: functional, cell-based; how it was run: as §1
Trichoderma viride [1] = experiment: Antifungal activity against Trichoderma viride MTCC 1107 after 48 hrs; assay type: functional; conditions: MTCC 1107, 48 h
Trichoderma viride [2] = experiment: Antifungal activity against Trichoderma viride MTCC 1107 assessed as zone of inhibition at 20 uM after 48 hrs by disc diffusion method; assay type: functional; conditions: MTCC 1107, 48 h, read-out: IZ
How it was run: (§2)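 Spores from 4-day potato dextrose agar cultures, suspended in sterile water at 1.5 × 10⁵ CFU/mL. 0.2 mL was spread on potato dextrose agar. 5 mm filter-paper discs soaked with test compound were laid on the lawn. Incubation was 48 h at 28 °C, then the inhibition zone was measured in mm. Fluconazole was the positive control and acetone the negative control.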

Trichoderma viride [3] = experiment: Antifungal activity against Trichoderma viride MTCC 1107 assessed as zone of inhibition at 40 uM after 48 hrs by disc diffusion method; assay type: functional; conditions: MTCC 1107, 48 h, read-out: IZ; how it was run: as §2
Trichoderma viride [4] = experiment: Antifungal activity against Trichoderma viride MTCC 1107 assessed as zone of inhibition at 80 uM after 48 hrs by disc diffusion method; assay type: functional; conditions: MTCC 1107, 48 h, read-out: IZ; how it was run: as §2
Curvularia lunata [5] = experiment: Antifungal activity against Curvularia lunata MTCC 581 after 48 hrs; assay type: functional; conditions: MTCC 581, 48 h
Curvularia lunata [6] = experiment: Antifungal activity against Curvularia lunata MTCC 581 assessed as zone of inhibition at 20 uM after 48 hrs by disc diffusion method; assay type: functional; conditions: MTCC 581, 48 h, read-out: IZ; how it was run: as §2
Curvularia lunata [7] = experiment: Antifungal activity against Curvularia lunata MTCC 581 assessed as zone of inhibition at 40 uM after 48 hrs by disc diffusion method; assay type: functional; conditions: MTCC 581, 48 h, read-out: IZ; how it was run: as §2
Aspergillus flavus [8] = experiment: Antifungal activity against Aspergillus flavus MTCC 1021 after 48 hrs; assay type: functional; conditions: MTCC 1021, 48 h
Curvularia lunata [9] = experiment: Antifungal activity against Curvularia lunata MTCC 581 assessed as zone of inhibition at 80 uM after 48 hrs by disc diffusion method; assay type: functional; conditions: MTCC 581, 48 h, read-out: IZ; how it was run: as §2
Aspergillus flavus [10] = experiment: Antifungal activity against Aspergillus flavus MTCC 1021 assessed as zone of inhibition at 20 uM after 48 hrs by disc diffusion method; assay type: functional; how it was run: as §2
Aspergillus flavus [11] = experiment: Antifungal activity against Aspergillus flavus MTCC 1021 assessed as zone of inhibition at 40 uM after 48 hrs by disc diffusion method; assay type: functional; how it was run: as §2
Aspergillus flavus [12] = experiment: Antifungal activity against Aspergillus flavus MTCC 1021 assessed as zone of inhibition at 80 uM after 48 hrs by disc diffusion method; assay type: functional; conditions: MTCC 1021, 48 h, read-out: IZ; how it was run: as §2
Aspergillus niger [13] = experiment: Antifungal activity against Aspergillus niger MTCC 1108 after 48 hrs; assay type: functional; conditions: MTCC 1108, 48 h
Aspergillus niger [14] = experiment: Antifungal activity against Aspergillus niger MTCC 1108 assessed as zone of inhibition at 20 uM after 48 hrs by disc diffusion method; assay type: functional; how it was run: as §2
Aspergillus niger [15] = experiment: Antifungal activity against Aspergillus niger MTCC 1108 assessed as zone of inhibition at 40 uM after 48 hrs by disc diffusion method; assay type: functional; how it was run: as §2
Aspergillus niger [16] = experiment: Antifungal activity against Aspergillus niger MTCC 1108 assessed as zone of inhibition at 80 uM after 48 hrs by disc diffusion method; assay type: functional; conditions: MTCC 1108, 48 h, read-out: IZ; how it was run: as §2
Escherichia coli [17] = experiment: Antimicrobial activity against Escherichia coli ATCC 35218 after 24 hrs by broth micro serial dilution method; assay type: functional; conditions: ATCC 35218, 24 h
How it was run: (§3)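 This was broth microdilution in autoclaved Mueller-Hinton broth. 150 µL of compound per well was serially diluted […], and 50 µL of test organism was added. Plates were incubated 24 h at 37 °C and optical density was read.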

Escherichia coli [18] = experiment: Antimicrobial activity against Escherichia coli ATCC 35218 assessed as diameter of inhibition zone at 20 uM after 24 hrs by Kirby -Baur disc diffusion method; assay type: functional; conditions: ATCC 35218, 24 h, read-out: DIZ
How it was run: (§4)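 Kirby-Bauer disc diffusion was used. Acetone stocks (160 µM) were serially doubled down to 80, 40 and 20 µM. 4 µL of each went onto 5 mm sterile paper discs, which were dried 30 min at 50 °C. Inoculum was 1.5 × 10⁸ CFU/mL diluted to 3 × 10² CFU/mL, and 50 µL was spread on Mueller-Hinton agar. After 24 h at 37 °C the inhibition-zone diameter was measured. Ciprofloxacin served as positive control.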

Escherichia coli [19] = experiment: Antimicrobial activity against Escherichia coli ATCC 35218 assessed as diameter of inhibition zone at 40 uM after 24 hrs by Kirby -Baur disc diffusion method; assay type: functional; conditions: ATCC 35218, 24 h, read-out: DIZ; how it was run: as §4
Escherichia coli [20] = experiment: Antimicrobial activity against Escherichia coli ATCC 35218 assessed as diameter of inhibition zone at 80 uM after 24 hrs by Kirby -Baur disc diffusion method; assay type: functional; conditions: ATCC 35218, 24 h, read-out: DIZ; how it was run: as §4
Pseudomonas aeruginosa [21] = experiment: Antimicrobial activity against Pseudomonas aeruginosa ATCC 15499 after 24 hrs by broth micro serial dilution method; assay type: functional; conditions: ATCC 15499, 24 h; how it was run: as §3
Pseudomonas aeruginosa [22] = experiment: Antimicrobial activity against Pseudomonas aeruginosa ATCC 15499 assessed as diameter of inhibition zone at 20 uM after 24 hrs by Kirby -Baur disc diffusion method; assay type: functional; conditions: ATCC 15499, 24 h, read-out: DIZ; how it was run: as §4
Pseudomonas aeruginosa [23] = experiment: Antimicrobial activity against Pseudomonas aeruginosa ATCC 15499 assessed as diameter of inhibition zone at 40 uM after 24 hrs by Kirby -Baur disc diffusion method; assay type: functional; conditions: ATCC 15499, 24 h, read-out: DIZ; how it was run: as §4
Pseudomonas aeruginosa [24] = experiment: Antimicrobial activity against Pseudomonas aeruginosa ATCC 15499 assessed as diameter of inhibition zone at 80 uM after 24 hrs by Kirby -Baur disc diffusion method; assay type: functional; conditions: ATCC 15499, 24 h, read-out: DIZ; how it was run: as §4
Salmonella typhi [25] = experiment: Antimicrobial activity against Salmonella typhi ATCC 23564 after 24 hrs by broth micro serial dilution method; assay type: functional, Salmonella enterica subsp. enterica serovar Typhi; conditions: Salmonella enterica, ATCC 23564, 24 h
Salmonella typhi [26] = experiment: Antimicrobial activity against Salmonella typhi ATCC 23564 assessed as diameter of inhibition zone at 20 uM after 24 hrs by Kirby -Baur disc diffusion method; assay type: functional, Salmonella enterica subsp. enterica serovar Typhi; conditions: Salmonella enterica, ATCC 23564, 24 h; read-out: DIZ
Salmonella typhi [27] = experiment: Antimicrobial activity against Salmonella typhi ATCC 23564 assessed as diameter of inhibition zone at 40 uM after 24 hrs by Kirby -Baur disc diffusion method; assay type: functional, Salmonella enterica subsp. enterica serovar Typhi; conditions: Salmonella enterica, ATCC 23564, 24 h; read-out: DIZ
Salmonella typhi [28] = experiment: Antimicrobial activity against Salmonella typhi ATCC 23564 assessed as diameter of inhibition zone at 80 uM after 24 hrs by Kirby -Baur disc diffusion method; assay type: functional, Salmonella enterica subsp. enterica serovar Typhi; conditions: Salmonella enterica, ATCC 23564, 24 h; read-out: DIZ
Bacillus cereus [29] = experiment: Antimicrobial activity against Bacillus cereus MTCC 7350 after 24 hrs by broth micro serial dilution method; assay type: functional; conditions: MTCC 7350, 24 h; how it was run: as §3
Bacillus cereus [30] = experiment: Antimicrobial activity against Bacillus cereus MTCC 7350 assessed as diameter of inhibition zone at 20 uM after 24 hrs by Kirby -Baur disc diffusion method; assay type: functional; conditions: MTCC 7350, 24 h, read-out: DIZ; how it was run: as §4
Bacillus cereus [31] = experiment: Antimicrobial activity against Bacillus cereus MTCC 7350 assessed as diameter of inhibition zone at 40 uM after 24 hrs by Kirby -Baur disc diffusion method; assay type: functional; conditions: MTCC 7350, 24 h, read-out: DIZ; how it was run: as §4
Bacillus cereus [32] = experiment: Antimicrobial activity against Bacillus cereus MTCC 7350 assessed as diameter of inhibition zone at 80 uM after 24 hrs by Kirby -Baur disc diffusion method; assay type: functional; conditions: MTCC 7350, 24 h, read-out: DIZ; how it was run: as §4
Staphylococcus aureus [33] = experiment: Antimicrobial activity against Staphylococcus aureus ATCC 11632 after 24 hrs by broth micro serial dilution method; assay type: functional; conditions: ATCC 11632, 24 h; how it was run: as §3
Staphylococcus aureus [34] = experiment: Antimicrobial activity against Staphylococcus aureus ATCC 11632 assessed as diameter of inhibition zone at 20 uM after 24 hrs by Kirby -Baur disc diffusion method; assay type: functional; conditions: ATCC 11632, 24 h, read-out: DIZ; how it was run: as §4
Staphylococcus aureus [35] = experiment: Antimicrobial activity against Staphylococcus aureus ATCC 11632 assessed as diameter of inhibition zone at 40 uM after 24 hrs by Kirby -Baur disc diffusion method; assay type: functional; conditions: ATCC 11632, 24 h, read-out: DIZ; how it was run: as §4
Staphylococcus aureus [36] = experiment: Antimicrobial activity against Staphylococcus aureus ATCC 11632 assessed as diameter of inhibition zone at 80 uM after 24 hrs by Kirby -Baur disc diffusion method; assay type: functional; conditions: ATCC 11632, 24 h, read-out: DIZ; how it was run: as §4

COc1cc(/C=C/C(CC(/C=C/c2ccc(O)c(OC)c2)=N/c2ccc(S(=O)(=O)Nc3cc(C)on3)cc2)=N\c2ccc(S(=O)(=O)Nc3cc(C)on3)cc2)ccc1O
inhibition in vivo at 200 mg/kg (Mus musculus): 8% | IC50 (HCT-116): 100 µM | IC50 (QG-56): 100 µM | IC50 (HeLa): 100 µM | IC50 (HepG2): 100 µM | MIC (Trichoderma viride [1]): 40 µM (≈ 33.6 µg/mL) | zone of inhibition at 20 µM (Trichoderma viride [2]): 9 mm | zone of inhibition at 40 µM (Trichoderma viride [3]): 11 mm | zone of inhibition at 80 µM (Trichoderma viride [4]): 13 mm | MIC (Curvularia lunata [5]): 40 µM (≈ 33.6 µg/mL) | zone of inhibition at 20 µM (Curvularia lunata [6]): 9 mm | zone of inhibition at 40 µM (Curvularia lunata [7]): 10 mm | MIC (Aspergillus flavus [8]): > 80 µM | zone of inhibition at 80 µM (Curvularia lunata [9]): 11 mm | inhibition zone (IZ) (Aspergillus flavus [10]): inactive | inhibition zone (IZ) (Aspergillus flavus [11]): inactive | zone of inhibition at 80 µM (Aspergillus flavus [12]): 9 mm | MIC (Aspergillus niger [13]): > 80 µM | inhibition zone (IZ) (Aspergillus niger [14]): inactive | inhibition zone (IZ) (Aspergillus niger [15]): inactive | zone of inhibition at 80 µM (Aspergillus niger [16]): 10 mm | MIC (Escherichia coli [17]): 20 µM (≈ 16.8 µg/mL) | zone of inhibition at 20 µM (Escherichia coli [18]): 18 mm | zone of inhibition at 40 µM (Escherichia coli [19]): 21 mm | zone of inhibition at 80 µM (Escherichia coli [20]): 23 mm | MIC (Pseudomonas aeruginosa [21]): 40 µM (≈ 33.6 µg/mL) | zone of inhibition at 20 µM (Pseudomonas aeruginosa [22]): 16 mm | zone of inhibition at 40 µM (Pseudomonas aeruginosa [23]): 21 mm | zone of inhibition at 80 µM (Pseudomonas aeruginosa [24]): 26 mm | MIC (Salmonella typhi [25]): 40 µM (≈ 33.6 µg/mL) | zone of inhibition at 20 µM (Salmonella typhi [26]): 18 mm | zone of inhibition at 40 µM (Salmonella typhi [27]): 26 mm | zone of inhibition at 80 µM (Salmonella typhi [28]): 29 mm | MIC (Bacillus cereus [29]): 40 µM (≈ 33.6 µg/mL) | zone of inhibition at 20 µM (Bacillus cereus [30]): 11 mm | zone of inhibition at 40 µM (Bacillus cereus [31]): 16 mm | zone of inhibition at 80 µM (Bacillus cereus [32]): 21 mm | MIC (Staphylococcus aureus [33]): 40 µM (≈ 33.6 µg/mL) | zone of inhibition at 20 µM (Staphylococcus aureus [34]): 17 mm | zone of inhibition at 40 µM (Staphylococcus aureus [35]): 21 mm | zone of inhibition at 80 µM (Staphylococcus aureus [36]): 24 mm

From ChEMBL document CHEMBL2384906, “Biological activity, design, synthesis and structure activity relationship of some novel derivatives of curcumin containing sulfonamides” (Eur J Med Chem, 2013)
